# Screening results as filed in PubChem.
# Hck-Nef inh: inhibitors of Nef-activated human Hck kinase, primary screen, biochemical, Z-Lyte FRET, 384-well, Hck-YEEI. Tyrosine-protein kinase HCK (Homo sapiens), P08631. Recombinant Hck-YEEI plus Nef, Z-Lyte FRET kinase assay. inhibition, % at 20 µM. 220,000 compounds, 0.68% hits;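 active = Hck-Nef kinase inhibition above about 50%, limit read from the data; inactive = inhibition below that limit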;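 also: 0% = DMSO with Hck plus Nef and 100% = Hck alone without Nef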
# Mcl1 Noxa PPI: Mcl-1/Noxa binding inhibitors, primary screen, biochemical, TR-FRET, 1536-well; Induced myeloid leukemia cell differentiation protein Mcl-1 (Homo sapiens), Q07820; TR-FRET Mcl-1/Noxa peptide binding, 2 h; inhibition, % at 21.7 µM; 220,000 compounds, 1.5% hits; AID 1022, 2008;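 active = compounds that cut the protein-peptide binding signal by more than 50% relative to plate controls in a single-dose test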;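 also: His-tagged Mcl-1 with rhodamine Noxa BH3 peptide and terbium anti-His antibody; 0% = Mcl-1 plus Noxa peptide wells and 100% = peptide-only wells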
# Target sequence (Q07820 whole entry, looked up): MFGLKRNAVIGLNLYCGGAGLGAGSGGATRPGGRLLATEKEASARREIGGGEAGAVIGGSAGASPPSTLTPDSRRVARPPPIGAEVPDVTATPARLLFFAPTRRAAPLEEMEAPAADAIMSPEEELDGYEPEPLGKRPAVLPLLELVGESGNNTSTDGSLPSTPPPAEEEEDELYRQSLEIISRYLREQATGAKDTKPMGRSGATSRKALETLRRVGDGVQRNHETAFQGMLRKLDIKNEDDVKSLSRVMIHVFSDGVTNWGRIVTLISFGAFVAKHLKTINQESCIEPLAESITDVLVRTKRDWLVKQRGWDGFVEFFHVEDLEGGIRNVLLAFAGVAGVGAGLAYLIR
# Calb biofilm kill: clotrimazole potentiators killing C. albicans biofilm, primary screen, 4-compound mixtures; C. albicans biofilm persisters + clotrimazole, fluorescence viability; primary screen in compound mixtures of four per well; inhibition, % at 7.6 µM; AID 1242, 2008; 120,000 compounds, 0.02% hits;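 active = inhibition above 30.3% in the primary screen of four-compound pools, then above 30% when the compound was retested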;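 also: compounds exposed to preformed 24 h biofilms for 48 h; 0% = untreated biofilm control and 100% = clotrimazole plus chlorhexidine kill blank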
#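 System: C. albicans CAF4-2 wild-type biofilms; Medium: RPMI/MOPS medium, pH 7.0; Reagent: Clotrimazole, 50 µg/mL; Times: biofilm formation 24 h, compound exposure 48 h, 37 °C; Detection: 2-h Alamar Blue fluorescence, 535/590 nm excitation/emission; Evaluation: percent inhibition of biofilm viability.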
# Mcl1 Bid PPI: Mcl-1/Bid binding inhibitors, primary screen, biochemical, TR-FRET, 1536-well; Induced myeloid leukemia cell differentiation protein Mcl-1 (Homo sapiens), Q07820; TR-FRET Mcl-1/Bid-Dy647 peptide binding; inhibition, % at 21.7 µM; 220,000 compounds, 0.97% hits;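 active = compounds that cut the binding signal by more than half at the single screening dose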;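 also: His-tagged Mcl-1 with europium anti-His antibody binding Bid BH3 peptide; 0% = Mcl-1 plus peptide wells and 100% = peptide-only wells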
# Bim-Mcl-1: inhibitors of Bim peptide binding to Mcl-1, primary screen, biochemical, bead-based flow cytometry, multiplex. 190,000 compounds, 0.1% hits. Induced myeloid leukemia cell differentiation protein Mcl-1 (Homo sapiens), Q07820. Bim peptide-Mcl-1 binding. AID 1009, 2008. inhibition, % at 10 µM; in the data active = inhibition above about 40%;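 also: 0% = no compound tracer wells and 100% = peptide blocker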
# 14-3-3 Bad inh: inhibitors of 14-3-3 zeta/Bad binding, primary screen, biochemical, TR-FRET, bovine 14-3-3 zeta | 14-3-3 protein zeta/delta (Bos taurus), P63103 | TR-FRET 14-3-3zeta/Dy647-pBad peptide displacement, 1 h | inhibition, % at 21.7 µM | 220,000 compounds, 0.71% hits | AID 781, 2007;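 active = inhibition above about 70%, limit read from the data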;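 also: 0% = full 14-3-3 plus peptide FRET controls and 100% = background without 14-3-3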
# Target sequence (P63103 whole entry, looked up): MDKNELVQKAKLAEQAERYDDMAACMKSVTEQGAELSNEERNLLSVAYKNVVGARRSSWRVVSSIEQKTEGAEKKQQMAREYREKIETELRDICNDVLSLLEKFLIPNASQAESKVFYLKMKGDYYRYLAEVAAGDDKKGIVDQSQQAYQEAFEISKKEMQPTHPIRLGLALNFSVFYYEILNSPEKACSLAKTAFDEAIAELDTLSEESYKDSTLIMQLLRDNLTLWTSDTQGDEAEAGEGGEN
# Hck-Nef confirm: retest of Hck:Nef kinase inhibitor hits, confirmation, biochemical, Z-Lyte FRET, 384-well, p-Tyr peptide counterscreen. shares compounds with Hck-Nef inh. calls only at 10 µM. Recombinant Hck-YEEI:Nef, Z-Lyte FRET kinase assay. AID 463188, 2010. 1,300 compounds, 28% hits;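 active = average inhibition of at least 50%, with Z-scores no higher than 3 in both the phospho-tyrosine peptide and fluorescence counterscreens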
# Numbers without * were called inactive; i = inactive; nt = no result given; + = active, no number; [ ] = remark or other dose. Sampled rows, rich in hits. Any-hit rate of the full collection: about 3.2%.
SMILES,Hck-Nef inh,Mcl1 Noxa PPI,Calb biofilm kill,Mcl1 Bid PPI,Bim-Mcl-1,14-3-3 Bad inh,Hck-Nef confirm
CCCCCCc1cc2cc(C(=O)Nc3ccc(OC)cc3)c(=O)oc2cc1O,28,8,19,43,-6,14,nt
CCC/C(O)=C1\C(=O)CC(c2ccccc2)CC1=NCCc1c(C)[nH]c2ccc(C)cc12 (stereo not drawn),-10,3,7,-13,2,-10,nt
CCOC(=O)c1sc(NC(=O)CSc2nc3c(cc2C#N)CCC3)c(C#N)c1C,-7,nt,nt,nt,nt,nt,nt
CN1CCc2c(OCC(=O)N3N=C(c4cccs4)CC3c3ccc(F)cc3)cccc2C1=O (stereo not drawn),1,10,19,54*,-4,-2,nt
O=S(=O)([O-])CCC[n+]1c(SCCCS(=O)(=O)O)sc2ccc(Cl)cc21,6,17,11,-14,-1,92*[fluorescence artefact?],nt
O=C(CNC(=O)c1ccco1)N/N=C/c1cccs1,36,0,28,-39,nt,2,nt
Cc1cccc(COc2ncnc3nc[nH]c23)c1,2,0,14,-7,-25,-11,nt
Cc1ccc(O)c(NC(=S)NC(=O)/C=C/c2ccco2)c1,75*,8,14,-41,0,-10,+
CN1CCN(C(=O)C2=C[C@H](C(C)(C)C)C[C@H](OCCCCO)O2)CC1,3,-12,13,-8,1,-2,nt
O=S(=O)(c1ccc(-c2ccon2)s1)N1CCN(c2ccncc2)CC1,6,72*,21,-14,nt,46,nt
COc1cccc(N2CCN(CC(=O)C34CC5CC(CC(C5)C3)C4)CC2)c1,7,4,nt,-12,0,-14,nt
Cc1ccc2c3c([nH]c2c1C)-c1nonc1CC3,6,0,7,-2,-2,-4,nt
CN(C)C(CNC(=O)CNC(=O)c1ccc(Br)cc1)c1ccccc1 (stereo not drawn),2,-5,14,-24,3,-18,nt
CCCCN(C(=O)Cn1ncc(Cl)c(Cl)c1=O)c1c(N)n(CC(C)C)c(=O)[nH]c1=O,66*,66*,8,-1,nt,13,+
COCCN=c1scc(-c2ccco2)n1/N=C/c1ccc(O)c(O)c1O,59*,103*,-9,3,7,37,+
Cc1ccc(S(=O)(=O)c2cc3c(=O)n4ccccc4nc3n(Cc3ccco3)c2=N)cc1,27,72*,nt,26,1,8,nt
O=C(CCc1ccc(O)cc1)c1c(O)cc(O)cc1O,63*,13,4,-61,nt,-5,nt
O=C(CSc1nccn1-c1ncc(C(F)(F)F)cc1Cl)c1ccc(Cl)cc1,-1,-2,nt,-30,-1,-11,nt
CN1C(=O)/C(=C/c2cc(N=Nc3ccccc3)ccc2O)SC1=S,1,54*,nt,7,-4,7,nt
COc1ccccc1NC(=O)NC1(C(=O)N2CCCCCC2)CCCCC1,10,-15,14,0,-1,-6,nt
COC(=O)c1ccc(CN(c2ccc(C)cc2)S(=O)(=O)c2ccc3c(c2)OCCO3)o1,0,11,nt,-2,0,-10,nt
COc1ccc2oc(C(F)(F)C(F)(F)F)cc(=O)c2c1,0,6,nt,-24,-2,1,nt
Clc1cccc(CON/C=N/c2ncnc3sccc23)c1,1,5,nt,2,0,2,nt
COc1ccc(C(NC(=O)CNC(C)=O)C(=O)Nc2ccc3c(c2)OCCO3)cc1 (stereo not drawn),-2,-7,nt,-21,0,34,nt
CSc1nsc(/C=C/Nc2ccc(F)cc2)c1C#N,22,-2,19,-14,-2,-7,nt
SMILES,Hck-Nef inh,Mcl1 Noxa PPI,Calb biofilm kill,Mcl1 Bid PPI,Bim-Mcl-1,14-3-3 Bad inh,Hck-Nef confirm
CCCCN(CC)S(=O)(=O)c1ccc(C(=O)N=c2sc3cc(NC(C)=O)ccc3n2C)cc1,5,0,-1,-3,-5,19,nt
CC(=O)c1c(C)[nH]c(C(=O)CSc2nnc(-c3ccccc3)n2Cc2ccc3c(c2)OCO3)c1C,64*,22,nt,27,-2,-7,i
O=c1c2c(nc3cc(-c4ccccc4)[nH]n13)CCS2,1,61*,nt,-82,0,-22,nt
CC(C)C(C)NC(=O)COc1ccc(S(=O)(=O)N2CCOCC2)cc1Cl (stereo not drawn),-31,8,19,-2,-1,-2,nt
O=C(N/N=C\c1ccc(F)cc1)c1ccc(Cn2cc(Br)c([N+](=O)[O-])n2)o1,62*,2,-10,-18,0,18,+
Nc1nc(-c2ccc(C(=O)O)cc2)cs1,23,8,7,-8,0,-6,nt
O=C(Nc1c2ccccc2nc2ccccc12)C(Cl)(Cl)Cl,71*,43,nt,53*,3,80*[fluorescence artefact?],i
NN1C(=O)/C(=C\c2ccco2)SC1=S,78*,20,12,-39,nt,2,i
O=C(NCc1ccccc1)c1sc(=S)n2c1[nH]c(=O)c1ccccc12,3,52*,nt,-21,1,35,nt
Cc1ccc(CNc2ncccc2-c2nc3cc(Cl)ccc3o2)cc1,66*,-5,nt,-33,0,4,+
COc1cc(OC)cc(C(=O)/C=C2\Sc3ccccc3N2C)c1,-4,35,15,-58,-2,-6,nt
COc1ccc2[nH]c3c(N4CCc5ccccc5C4)ncnc3c2c1,20,62*,18,-1,nt,4,nt
Cc1c(-n2c(O)c(C3=c4ccccc4=NC3=O)sc2=S)c(=O)n(-c2ccccc2)n1C,100*,53*,3,32,-1,40,+
O=C(Nc1ccc(NC(=O)C2CC2)nc1)c1cccc(F)c1,3,8,nt,9,-2,0,nt
CCCCCCc1cc2cc(C(=O)NC)c(=N)oc2cc1O,51*,nt,nt,nt,0,nt,i
Cc1ccc(-c2cc(Cc3ccccn3)c(=O)[nH]n2)cc1,21,19,22,-57,nt,-1,nt
CC(C)CCn1nnnc1C(c1ccc(F)cc1)N1CCN(C(=O)c2ccco2)CC1 (stereo not drawn),3,12,nt,-13,4,83*,nt
O=C1CC(c2ccc(Cl)cc2)CC(O)=C1C=NCc1ccc(Cl)c(Cl)c1 (stereo not drawn),0,-8,nt,5,1,0,nt
